Source: ChEMBL document CHEMBL1145493, “Exposure-response analyses of tigecycline efficacy in patients with complicated skin and skin-structure infections” (Antimicrob Agents Chemother, 2007)
In brackets after ≈: the same amount, converted by molar mass.

Columns and labels:
Klebsiella oxytoca = test: Antibacterial activity against Klebsiella oxytoca; assay type: functional
How it was run: (§1)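 MICs for baseline pathogens isolated from patients with complicated skin and skin-structure infections. Isolates went to a central laboratory for identification and susceptibility testing by CLSI broth dilution in fresh media.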

Proteus mirabilis = test: Antibacterial activity against Proteus mirabilis; assay type: functional; how it was run: as §1
Enterococcus faecalis = test: Antibacterial activity against Enterococcus faecalis; assay type: functional; how it was run: as §1
[1] = tested on: Streptococcus constellatus; test: Antibacterial activity against Streptococcus constellatus; assay type: functional; how it was run: as §1
[2] = tested on: Acinetobacter calcoaceticus; test: Antibacterial activity against Acinetobacter calcoaceticus; assay type: functional; how it was run: as §1
Citrobacter koseri = test: Antibacterial activity against Citrobacter koseri; assay type: functional; how it was run: as §1
[3] = tested on: Streptococcus intermedius; test: Antibacterial activity against Streptococcus intermedius; assay type: functional; how it was run: as §1
[4] = tested on: Streptococcus dysgalactiae subsp. equisimilis; test: Antibacterial activity against Streptococcus equisimilis; assay type: functional; how it was run: as §1
Streptococcus anginosus = test: Antibacterial activity against Streptococcus anginosus; assay type: functional; how it was run: as §1
Klebsiella pneumoniae = test: Antibacterial activity against Klebsiella pneumoniae; assay type: functional
How it was run: (§2)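 Baseline isolates from cSSSI patients in three pooled tigecycline trials (one phase 2, two phase 3) were identified and susceptibility-tested at a central laboratory. MICs were determined by broth dilution in fresh media following Clinical and Laboratory Standards Institute guidelines.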

Pseudomonas aeruginosa = test: Antibacterial activity against Pseudomonas aeruginosa; assay type: functional; how it was run: as §2
[5] = tested on: Streptococcus dysgalactiae; test: Antibacterial activity against Streptococcus dysgalactiae; assay type: functional; how it was run: as §1
Streptococcus agalactiae = test: Antibacterial activity against Streptococcus agalactiae; assay type: functional; how it was run: as §1
Citrobacter freundii = test: Antibacterial activity against Citrobacter freundii; assay type: functional; how it was run: as §1
[6] = AUC (24 hrs)/MIC in patient with baseline skin pathogens at 100 mg loading dose followed by 50 mg every 12 hrs; assay type: ADME, cell-free; conditions: human, plasma
How it was run: (§3)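 Per-patient ratio of model-derived steady-state AUC24 to the MIC of the baseline pathogen. The AUC24 came from population PK analysis of serum LC-MS/MS levels sampled predose and at 1, 3 and 6 h. MICs were set centrally by CLSI broth dilution in fresh media on isolates taken at baseline, with i.v. dosing over 7 to 14 days.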

Enterobacter cloacae = test: Antibacterial activity against Enterobacter cloacae; assay type: functional; how it was run: as §2
[7] = AUC at 24 hrs steady state in patient with complicated skin and skin structure infection at 50 mg loading dose followed by 25 mg every 12 hrs; assay type: ADME, organism-based; design: time < 24 hr, dose 50 mg; conditions: human, plasma
How it was run: (§4)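 Tigecycline given i.v. for 7 to 14 days. Levels were measured by validated LC-MS/MS (LLOQ 10 ng/ml). Steady-state AUC24 was derived from a population PK model in evaluable patients pooled from three trials.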

Acinetobacter baumannii = test: Antibacterial activity against Acinetobacter baumannii; assay type: functional; how it was run: as §2
Staphylococcus aureus = test: Antibacterial activity against Staphylococcus aureus; assay type: functional; how it was run: as §2
[8] = AUC (24 hrs)/MIC in patient with baseline skin pathogens at 50 mg loading dose followed by 25 mg every 12 hrs; assay type: ADME, cell-free; conditions: human, plasma; how it was run: as §3
[9] = tested on: Acinetobacter haemolyticus; test: Antibacterial activity against Acinetobacter haemolyticus; assay type: functional; how it was run: as §1
[10] = AUC at 24 hrs steady state in patient with complicated skin and skin structure infection at 100 mg loading dose followed by 50 mg every 12 hrs; assay type: ADME, organism-based; design: dose 100 mg, time < 24 hr; conditions: human, plasma; how it was run: as §4
Serratia marcescens = test: Antibacterial activity against Serratia marcescens; assay type: functional; how it was run: as §1
Escherichia coli = test: Antibacterial activity against Escherichia coli; assay type: functional; how it was run: as §2
Streptococcus pyogenes = test: Antibacterial activity against Streptococcus pyogenes; assay type: functional; how it was run: as §1
Enterococcus faecium = test: Antibacterial activity against Enterococcus faecium; assay type: functional; how it was run: as §1

`CN(C)c1cc(NC(=O)CNC(C)(C)C)c(O)c2c1C[C@H]1C[C@H]3[C@H](N(C)C)C(O)=C(C(N)=O)C(=O)[C@@]3(O)C(O)=C1C2=O` [TIGECYCLINE] gave an MIC (Klebsiella oxytoca) of 0.5 µg/mL (≈ 0.854 µM), an MIC (Proteus mirabilis) of 2 µg/mL (≈ 3.41 µM) and an MIC (Enterococcus faecalis) of 0.12 µg/mL (≈ 0.205 µM). For the same compound, the MIC [1] was 0.12 µg/mL (≈ 0.205 µM), the MIC [2] was 0.25 µg/mL (≈ 0.427 µM) and the MIC (Citrobacter koseri) was 0.5 µg/mL (≈ 0.854 µM). It also gave an MIC [3] of 0.06 µg/mL (≈ 0.102 µM), an MIC [4] of 0.06 µg/mL (≈ 0.102 µM) and an MIC (Streptococcus anginosus) of 0.06 µg/mL (≈ 0.102 µM). The MIC (Klebsiella pneumoniae) was 0.5 µg/mL (≈ 0.854 µM), the MIC (Pseudomonas aeruginosa) was 8 µg/mL (≈ 13.7 µM) and the MIC [5] was 0.12 µg/mL (≈ 0.205 µM). The MIC (Streptococcus agalactiae) was 0.06 µg/mL (≈ 0.102 µM), the MIC (Citrobacter freundii) was 0.5 µg/mL (≈ 0.854 µM) and the RatioAUC/MIC [6] was 32.5. The MIC (Enterobacter cloacae) was 1 µg/mL (≈ 1.71 µM), the AUC at 24 h [7] was 2660 ng·h/mL and the MIC (Acinetobacter baumannii) was 0.25 µg/mL (≈ 0.427 µM). The MIC (Staphylococcus aureus) was 0.06 µg/mL (≈ 0.102 µM), the RatioAUC/MIC [8] was 13.3 and the MIC [9] was 0.5 µg/mL (≈ 0.854 µM). It also gave an AUC at 24 h [10] of 5390 ng·h/mL, an MIC (Serratia marcescens) of 1 µg/mL (≈ 1.71 µM) and an MIC (Escherichia coli) of 0.25 µg/mL (≈ 0.427 µM). It also gave an MIC (Streptococcus pyogenes) of 0.06 µg/mL (≈ 0.102 µM) and an MIC (Enterococcus faecium) of 0.06 µg/mL (≈ 0.102 µM).
